Experimental data published in ChEMBL document CHEMBL1152160, “Synthesis and bioevaluation of hybrid 4-aminoquinoline triazines as a new class of antimalarial agents” (Bioorg Med Chem Lett, 2008).
Values after ≈ are worked out from the molar mass of the structure shown.

Columns and labels:
[1] = Selectivity index, ratio of IC50 for african green monkey (Cercopithecus aethiops) Vero cells to IC50 for chloroquine-sensitive Plasmodium falciparum 3D7; assay type: toxicity, cell-based; settings: read-out: Ratio IC50
In short: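 Vero cells at 1 × 10⁴ cells/well were exposed to varying compound concentrations, highest 100 µg/mL, for 72 h. Viability was measured by MTT. Cytotoxic IC50 was taken from non-linear regression of dose–response curves and divided by the 3D7 IC50 to give the index.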

Plasmodium yoelii [2] = assay: Antimalarial activity as reduced parasitaemia after 4 days against Plasmodium yoelii N67 infected Swiss mice (Mus musculus) at 50 mg/kg/day intraperitoneal dose; assay type: functional, N-67; design: scale not given: the % may be the effect or the level left
In short: (§1)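 Swiss mice (22 ± 2 g), groups of five, inoculated day 0 with P. yoelii N-67-parasitized RBC. Dosed 50 mg/kg/day i.p. once daily, days 0–3, as aqueous suspension with a few drops of Tween 80 in 0.2 mL. Parasitaemia read from thin blood smears on days 4–6. Group mean gave % suppression versus untreated controls. CQ-treated mice as reference.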

Plasmodium yoelii [3] = assay: Antimalarial activity as reduced parasitaemia after 6 days against Plasmodium yoelii N67 infected Swiss mice (Mus musculus) at 50 mg/kg/day intraperitoneal dose; assay type: functional, N-67; design: scale not given: the % may be the effect or the level left; in short: as §1
Plasmodium falciparum = assay: Antimalarial activity after 72hrs against chloroquine-sensitive Plasmodium falciparum 3D7 infected erythrocytes; assay type: functional, organism-based; settings: 3D7, 72 h
In short: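 Serial dilutions in screening medium, seven concentrations (top 500 ng/mL, or 100 ng/mL for some compounds), duplicate wells. Added 2.5% haematocrit erythrocytes at 0.5% parasitaemia. Uninfected erythrocytes without drug as negative control, CQ as positive control. After 72 h, SYBR Green I in lysis buffer (20 mM tris pH 7.5, 5 mM EDTA, saponin, Triton X-100), 1 h room temperature, fluorescence read.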

Mus musculus = assay: Toxicity to Plasmodium yoelii N-67 infected Swiss mice (Mus musculus) assessed as survival at 50 mg/kg/day, intraperitoneally after 28 days; assay type: organism-based; design: route intraperitoneal; settings: in vivo, ip, 672 h
In short: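 Swiss mice were infected on day 0 with parasitized RBC of CQ-resistant P. yoelii N-67. Groups of five were dosed intraperitoneally at 50 mg/kg/day, once daily on days 0–3. Compounds were given as aqueous suspensions with a few drops of Tween 80. Survival was followed for 28 days. CQ-treated mice served as reference controls.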

| SMILES | selectivity ratio [1] | Activity (Plasmodium yoelii [2]) [%] | Activity (Plasmodium yoelii [3]) [%] | IC50 (Plasmodium falciparum) [mg/L] | Activity (Mus musculus) |
| --- | --- | --- | --- | --- | --- |
| Clc1ccc2c(NCCN3CCN(c4nc(Nc5ccccc5)nc(N5CCCCC5)n4)CC3)ccnc2c1 | 117 | 66.67 | 55.36 | 0.0178 (≈ 0.0328 µM) | – |
| Clc1ccc2c(NCCN3CCN(c4nc(Nc5ccccc5)nc(NC5CCCCC5)n4)CC3)ccnc2c1 | 154 | 86.43 | 78.73 | 0.0162 (≈ 0.0291 µM) | – |
| Cc1ccc(Nc2nc(NC3CCCCC3)nc(N3CCN(CCNc4ccnc5cc(Cl)ccc45)CC3)n2)cc1 | 115 | – | – | 0.256 (≈ 0.447 µM) | – |
| Cc1ccccc1Nc1nc(N2CCOCC2)nc(N2CCN(CCNc3ccnc4cc(Cl)ccc34)CC2)n1 | 377 | – | – | 0.0192 (≈ 0.0342 µM) | – |
| CCN(CC)CCCC(C)Nc1ccnc2cc(Cl)ccc12 (stereo unspecified) [CHLOROQUINE] | – | 99.9 | 94.26 | – | – |
| Cc1ccc(Nc2nc(Nc3ccc(C)cc3)nc(N3CCN(CCNc4ccnc5cc(Cl)ccc45)CC3)n2)cc1 | 155 | – | – | 0.0383 (≈ 0.0659 µM) | – |
| Fc1ccccc1Nc1nc(N2CCCCC2)nc(N2CCN(CCNc3ccnc4cc(Cl)ccc34)CC2)n1 | 14.9 | – | – | 0.159 (≈ 0.283 µM) | – |
| Cc1ccc(Nc2nc(N3CCN(CCNc4ccnc5cc(Cl)ccc45)CC3)nc(N3CCN(c4ccccc4)CC3)n2)cc1 | 52.2 | – | – | 0.0646 (≈ 0.102 µM) | – |
| Cc1ccc(Nc2nc(N3CCOCC3)nc(N3CCN(CCNc4ccnc5cc(Cl)ccc45)CC3)n2)cc1 | 512 | – | – | 0.0435 (≈ 0.0776 µM) | – |
| CCN1CCN(c2nc(Nc3ccc(C)cc3)nc(N3CCN(CCNc4ccnc5cc(Cl)ccc45)CC3)n2)CC1 | 41 | – | – | 0.019 (≈ 0.0324 µM) | – |
| CCN1CCN(c2nc(Nc3ccccc3)nc(N3CCN(CCNc4ccnc5cc(Cl)ccc45)CC3)n2)CC1 | 41.8 | – | – | 0.038 (≈ 0.0663 µM) | – |
| Cc1ccccc1Nc1nc(Nc2ccccc2C)nc(N2CCN(CCNc3ccnc4cc(Cl)ccc34)CC2)n1 | 75.3 | – | – | 0.186 (≈ 0.32 µM) | – |
| Clc1ccc2c(NCCN3CCN(c4nc(N5CCCCC5)nc(N5CCCCC5)n4)CC3)ccnc2c1 | 53.2 | – | – | 0.0444 (≈ 0.0828 µM) | – |
| Clc1ccc2c(NCCN3CCN(c4nc(Nc5ccccc5)nc(Nc5ccccc5)n4)CC3)ccnc2c1 | 27.8 | – | – | 0.0756 (≈ 0.137 µM) | – |
| Clc1ccc2c(NCCN3CCN(c4nc(NC5CCCCC5)nc(N5CCCCC5)n4)CC3)ccnc2c1 | 481 | 99.9 | 99.11 | 0.00443 (≈ 0.00805 µM) | Toxic |
| Clc1ccc2c(NCCN3CCN(c4nc(Nc5ccccc5)nc(N5CCOCC5)n4)CC3)ccnc2c1 | 470 | – | – | 0.0213 (≈ 0.039 µM) | – |
| Fc1ccc(Nc2nc(N3CCCCC3)nc(N3CCN(CCNc4ccnc5cc(Cl)ccc45)CC3)n2)cc1 | 329 | 99.9 | 96.51 | 0.00715 (≈ 0.0127 µM) | – |
| O=CN1CCN(c2nc(N3CCOCC3)nc(N3CCN(CCNc4ccnc5cc(Cl)ccc45)CC3)n2)CC1 | 4110 | – | – | 0.0105 (≈ 0.0185 µM) | – |
| Cc1ccccc1Nc1nc(NC2CCCCC2)nc(N2CCN(CCNc3ccnc4cc(Cl)ccc34)CC2)n1 | 29 | – | – | 0.194 (≈ 0.34 µM) | – |
| Fc1ccc(Nc2nc(NC3CCCCC3)nc(N3CCN(CCNc4ccnc5cc(Cl)ccc45)CC3)n2)cc1 | 262 | 74.81 | 71.75 | 0.00783 (≈ 0.0136 µM) | – |
